Test results published in ChEMBL document CHEMBL5244225, “Bioassay-Guided Isolation of Fungistatic Compounds from Mimosa caesalpiniifolia Leaves” (J Nat Prod, 2019).
Activity calls are given as the source filed them. The calls are words filed in the database; no cut-off is given here.

Legend:
[1] = tested on: Pichia kudriavzevii; assay: Antifungal activity against Candida krusei ATCC 6258 assessed as inhibition of microbial growth incubated for 24 hrs by broth microdilution method; type: functional, organism-based; settings: for IC50: ATCC 6258, 24 h; for IC90: ATCC 6258, time 24 hrs
How it was run: (§1)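 Broth microdilution following CLSI M27-A3 and supplement M27-S4. Pure compounds were tested at 100 down to 0.06 μg mL−1 in a 10-step series, diluted from DMSO (≤1% DMSO final). Fluconazole served as the fungistatic control. Plates were incubated at 37 °C for 24 h and growth was read spectrophotometrically at 530 nm. IC50 and IC90 were taken as 50% and 90% growth inhibition.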

[2] = tested on: Nakaseomyces glabratus; assay: Antifungal activity against Candida glabrata ATCC 90030 assessed as inhibition of microbial growth incubated for 24 hrs by broth microdilution method; type: functional, organism-based; settings: for IC50: ATCC 90030, 24 h; for IC90: ATCC 90030, time 24 hrs; how it was run: as §1
[3] = tested on: Pichia kudriavzevii; assay: Antifungal activity against Candida krusei ATCC 6258 assessed as inhibition of microbial growth at 100 to 0.06 ug/ml incubated for 24 hrs by broth microdilution method; type: functional, organism-based; settings: dose 100-0.06 µg/ml
[4] = tested on: Pichia kudriavzevii; assay: Antifungal activity against Candida krusei ATCC 6258 assessed as inhibition of microbial growth incubated for 24 hrs in the presence of 3-(beta-D-glucopyranosyloxy)sitosterol by broth microdilution method; type: functional, organism-based; settings: ATCC 6258, 24 h
How it was run: (§2)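 Checkerboard combination of two compounds, each serially diluted in Mueller−Hinton broth. Ranges were set so that, after adding inoculum, concentrations sat at the range averages. Plates were incubated for 24 h at 37 °C and growth was quantified at 530 nm, as in the single-agent microdilution test. The inhibitory concentration of each compound was determined in combination.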

[5] = tested on: Nakaseomyces glabratus; assay: Antifungal activity against Candida glabrata ATCC 90030 assessed as inhibition of microbial growth incubated for 24 hrs in the presence of 3-(beta-D-glucopyranosyloxy)sitosterol by broth microdilution method; type: functional, organism-based; settings: ATCC 90030, 24 h; how it was run: as §2
[6] = tested on: Nakaseomyces glabratus; assay: Selectivity index, ratio of IC50 for antifungal activity against Candida glabrata ATCC 90030 to IC50 for antifungal activity against Candida glabrata ATCC 90030 in the presence of 3-(beta-D-glucopyranosyloxy)sitosterol; type: functional
[7] = tested on: Nakaseomyces glabratus; assay: Additive antifungal activity against Candida glabrata ATCC 90030 assessed as fractional inhibitory concentration index incubated for 24 hrs in the presence of 3-(beta-D-glucopyranosyloxy)sitosterol by checkerboard assay; type: functional
How it was run: (§3)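 Checkerboard pairing of two compounds serially diluted in Mueller−Hinton broth, incubated for 24 h at 37 °C, with growth read spectrophotometrically at 530 nm. Each FIC is the compound's IC in combination divided by its IC alone, and ΣFIC is the sum of the FIC values. ΣFIC ≤0.5 was taken as synergy, 0.5–4 as no interaction and >4 as antagonism.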

[8] = tested on: Pichia kudriavzevii; assay: Synergistic antifungal activity against Candida krusei ATCC 6258 assessed as fractional inhibitory concentration index incubated for 24 hrs in the presence of 3-(beta-D-glucopyranosyloxy)sitosterol by checkerboard assay; type: functional; how it was run: as §3

Row | SMILES | IC50 [1] | IC90 [1] | IC50 [2] | also measured
1 | O=C(O)/C=C/c1c(O)cc(O)c2c(=O)cc(-c3ccc(O)cc3)oc12 | 125 µg/mL | 250 µg/mL | 3.9 µg/mL | IC90 [2]: 250 µg/mL
2 | C[C@@]12Oc3cc4oc(-c5ccc(O)cc5)cc(=O)c4c(O)c3[C@@H](C[C@H](O)[C@H]1O)O2 | 62.5 µg/mL | 250 µg/mL | 7.8 µg/mL | IC90 [2]: 500 µg/mL
3 | C[C@H]1O[C@@H](c2c(O)cc(O)c3c(=O)cc(-c4ccc(O)cc4)oc23)C[C@@H](O)[C@@H]1O | 7.8 µg/mL | 250 µg/mL | 3.9 µg/mL | IC90 [2]: 500 µg/mL
4 | C[C@H]1O[C@@H](c2c(O)cc3oc(-c4ccc(O)cc4)cc(=O)c3c2O)C[C@H](O)[C@H]1O | 250 µg/mL | 1000 µg/mL | 1000 µg/mL | 
5 | O=C(O)/C=C/c1c(O)cc2oc(-c3ccc(O)cc3)cc(=O)c2c1O | 15 µg/mL |  | 3.9 µg/mL | 
6 | OC(Cn1cncn1)(Cn1cncn1)c1ccc(F)cc1F [FLUCONAZOLE] | 16 µg/mL |  | 4 µg/mL | 
7 | C[C@@H]1O[C@@H](O[C@H]2C(=O)[C@@H](O)[C@H](C)O[C@@H]2c2c(O)cc3oc(-c4ccc(O)c(O)c4)cc(=O)c3c2O)[C@H](O)[C@H](O)[C@H]1O |  |  | 100 µg/mL | Activity [3]: inactive
8 | O=c1c(O)c(-c2ccc(O)c(O)c2)oc2cc(O)cc(O)c12 [QUERCETIN] | 100 µg/mL |  | 60 µg/mL | 
9 | C[C@@H]1O[C@@H](O[C@H]2C(=O)[C@@H](O)[C@H](C)O[C@@H]2c2c(O)cc(O)c3c(=O)cc(-c4ccc(O)c(O)c4)oc23)[C@H](O)[C@H](O)[C@H]1O | 100 µg/mL |  | 60 µg/mL | 
10 | CCOC(=O)c1cc(O)c(O)c(O)c1 [ETHYLGALLATE] | 15 µg/mL |  | 15 µg/mL | IC50 [4]: 1 µg/mL; IC50 [5]: 2.5 µg/mL; Ratio IC50 [6]: 100; fractional inhibitory concentration index (FICI) [7]: 0.5; fractional inhibitory concentration index (FICI) [8]: 0.1
11 | O=c1cc(-c2ccc(O)c(O)c2)oc2cc(O)cc(O)c12 [LUTEOLIN] |  |  | 15 µg/mL | Activity [3]: inactive
12 | O=C(O)c1cc(O)c(O)c(O)c1 [GALLIC ACID] |  |  | 60 µg/mL | Activity [3]: inactive
